In ChEMBL document CHEMBL1135527, “Synthesis and evaluation of 2'-substituted 4-(4'-carboxy- or 4'-carboxymethylbenzylidene)-N-acylpiperidines: highly potent and in vivo active steroid 5alpha-reductase type 2 inhibitors” (J Med Chem, 2002):

Legend:
[1] = molecular target: T1, 3-oxo-5-alpha-steroid 4-dehydrogenase 2 (Rattus norvegicus, UniProt P31214); test: Inhibition of Steroid 5-alpha-reductase type 2 of rat ventral prostate (RVP); type: tissue-based, Prostate gland
T1 sequence (P31214 whole entry): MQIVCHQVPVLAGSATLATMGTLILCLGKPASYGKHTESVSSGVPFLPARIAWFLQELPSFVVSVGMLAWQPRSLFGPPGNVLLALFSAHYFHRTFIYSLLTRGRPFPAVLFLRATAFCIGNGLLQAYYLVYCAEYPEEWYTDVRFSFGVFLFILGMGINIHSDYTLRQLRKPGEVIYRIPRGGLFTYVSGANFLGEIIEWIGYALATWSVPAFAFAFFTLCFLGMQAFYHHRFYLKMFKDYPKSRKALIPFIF
Method in brief: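 Type 2 source: rat ventral prostate homogenized in citrate buffer pH 5.5, 105000g pellet. About 250 μg protein incubated 30 min at 37 °C in 40 mM citrate pH 5.5 with 200 μM NADPH, 0.21 μM [1,2-³H]testosterone and 2% DMSO. NaOH stop, ether extraction, radio-HPLC of T/DHT. Result given as % inhibition at 10 μM or IC50, run in duplicate.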

[2] = molecular target: T2, 3-oxo-5-alpha-steroid 4-dehydrogenase 1 (Homo sapiens, UniProt P18405); test: In vitro inhibitory activity against Steroid 5-alpha-reductase type I of human DU 145 prostatic tumor cell line
T2 sequence (P18405 whole entry): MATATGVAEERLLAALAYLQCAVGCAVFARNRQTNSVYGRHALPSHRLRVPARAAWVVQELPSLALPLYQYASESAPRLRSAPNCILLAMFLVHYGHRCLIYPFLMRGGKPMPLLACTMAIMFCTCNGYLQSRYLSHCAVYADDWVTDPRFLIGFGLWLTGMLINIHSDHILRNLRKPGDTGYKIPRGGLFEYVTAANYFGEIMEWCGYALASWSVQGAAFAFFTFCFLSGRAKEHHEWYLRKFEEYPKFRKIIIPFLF
Method in brief: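 Intact human prostatic carcinoma DU145 cells (type 1 enzyme source), seeded at 180 000 cells/well and left to adhere overnight, incubated 6 h at 37 °C in 5% CO2 with compound in DMSO in complete medium; substrate tritiated androstenedione 5 nM. Medium extracted with diethyl ether, steroids separated by radio-HPLC. Screened at 10 μM, duplicate; product formed as % of uninhibited control.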

[3] = molecular target: T3, 3-oxo-5-alpha-steroid 4-dehydrogenase 1 (Rattus norvegicus, UniProt P24008); test: Inhibition of Steroid 5-alpha-reductase type I from rat ventral prostate (RVP); type: tissue-based, Prostate gland
T3 sequence (P24008 whole entry): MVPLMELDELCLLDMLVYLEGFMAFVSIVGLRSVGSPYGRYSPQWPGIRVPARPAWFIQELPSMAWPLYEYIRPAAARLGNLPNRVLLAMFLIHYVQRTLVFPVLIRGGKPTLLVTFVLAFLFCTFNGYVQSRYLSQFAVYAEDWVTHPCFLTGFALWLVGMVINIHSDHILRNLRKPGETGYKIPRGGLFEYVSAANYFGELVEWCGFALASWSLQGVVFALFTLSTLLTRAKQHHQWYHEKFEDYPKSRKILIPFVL
Method in brief: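 Rat ventral prostate 105000g pellet made in 20 mM phosphate pH 6.6 with […] and 1 mM DTT at 0–4 °C. About 250 μg protein incubated 30 min at 37 °C in 40 mM phosphate pH 6.6 with 200 μM NADPH, 0.21 μM [1,2-³H]testosterone and 2% DMSO. Ether extraction, radio-HPLC of T and DHT. % inhibition at 10 μM or IC50; duplicates.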

[4] = molecular target: T4, 3-oxo-5-alpha-steroid 4-dehydrogenase 2 (Homo sapiens, UniProt P31213); test: Inhibition of Steroid 5-alpha-reductase type 2 from human benign prostatic hyperplasia (BPH) tissue
T4 sequence (P31213 whole entry): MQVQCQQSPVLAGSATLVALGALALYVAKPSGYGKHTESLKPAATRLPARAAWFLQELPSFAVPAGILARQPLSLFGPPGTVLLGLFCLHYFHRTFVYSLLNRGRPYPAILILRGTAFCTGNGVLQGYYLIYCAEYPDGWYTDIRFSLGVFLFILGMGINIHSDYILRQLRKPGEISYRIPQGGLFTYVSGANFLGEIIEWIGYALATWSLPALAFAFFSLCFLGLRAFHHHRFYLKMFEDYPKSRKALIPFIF
Method in brief: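 Human BPH prostate 105000g pellet (nuclei, mitochondria, microsomes) prepared in citrate buffer pH 5.5. Incubation of about 125 μg protein for 30 min at 37 °C in 40 mM citrate pH 5.5 with 100 μM NADPH, 0.21 μM [1,2-³H]testosterone and 2% DMSO. Reaction stopped with NaOH, steroids extracted with ether, T/DHT separated by radio-HPLC. Single 10 μM test or IC50; duplicates.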

- IC50 [1]: 11 nM
- IC50 [2]: 41 nM
- IC50 [3]: 10 nM
- IC50 [4]: 5 nM
SMILES: CC(C)(C)NC(=O)[C@H]1CC[C@H]2[C@@H]3CC[C@H]4NC(=O)C=C[C@]4(C)[C@H]3CC[C@]12C [FINASTERIDE]
